Drawing on ChEMBL document CHEMBL5107936, “Anti-amyloidogenic indolizino[3,2-c]quinolines as imaging probes differentiating dense-core, diffuse, and coronal plaques of amyloid-β” (RSC Med Chem, 2021), this text covers Activity and inhibition for 32 compounds.

The test system of one data set is HT-22. In words: Cytotoxicity against mouse HT-22 cells assessed as reduction in cell viability incubated for 18 hrs by MTT assay. Type of data set: toxicity, cell-based. The note with it: ht-22, 18 h.
Data set [1] concerns the target Amyloid-beta precursor protein (Homo sapiens) (UniProt P05067). Nature of the data set: Inhibition of Amyloid beta (1 to 42 ) (unknown origin) aggregation assessed as fibrilization amyloid beta by measuring beta sheets at 1 to 50 uM incubated for 3 days by Thioflavin T based fluorescence assay. The note with it: dose 1-50 µM, time 3.0 day.
The target is the same in data set [2]. Nature of the data set: Inhibition of Amyloid beta (1 to 42 ) (unknown origin) aggregation at 0.5 to 50 uM incubated for 3 days followed by incandescent lamp irradiation by photo-induced cross-linking of unmodified proteins method. The note with it: dose 0.5-50 µM, time 3.0 day. An outline of the steps:
(§1)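 Cross-linked Aβ products resolved on gels, imaged by fluorescence scanning and by silver staining. Band area quantified by densitometry and normalized to the 3-day aggregates, set as 100%.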

Data set [3] has the same target. Nature of the data set: Inhibition of Amyloid beta (1 to 42 ) (unknown origin) disaggregation assessed as reduction in aggregation by measuring monomer band intensity at 0.5 to 50 uM incubated for 3 days followed by incandescent lamp irradiation by photo-induced cross-linking of unmodified proteins method. The conditions noted are these: dose 0.5-50 µM, time 3.0 day. An outline of the steps: as §1

The target is the same in data set [4]. Nature of the data set: Inhibition of Amyloid beta (1 to 42 ) (unknown origin) disaggregation assessed as reduction in mature fibril at 50 uM preincubated with amyloid beta followed by compound addition and measured after 3 days by Thioflavin T based fluorescence assay. The conditions noted are these: time 3.0 day.

Amyloid-beta precursor protein (Homo sapiens), sequence (P05067 whole entry): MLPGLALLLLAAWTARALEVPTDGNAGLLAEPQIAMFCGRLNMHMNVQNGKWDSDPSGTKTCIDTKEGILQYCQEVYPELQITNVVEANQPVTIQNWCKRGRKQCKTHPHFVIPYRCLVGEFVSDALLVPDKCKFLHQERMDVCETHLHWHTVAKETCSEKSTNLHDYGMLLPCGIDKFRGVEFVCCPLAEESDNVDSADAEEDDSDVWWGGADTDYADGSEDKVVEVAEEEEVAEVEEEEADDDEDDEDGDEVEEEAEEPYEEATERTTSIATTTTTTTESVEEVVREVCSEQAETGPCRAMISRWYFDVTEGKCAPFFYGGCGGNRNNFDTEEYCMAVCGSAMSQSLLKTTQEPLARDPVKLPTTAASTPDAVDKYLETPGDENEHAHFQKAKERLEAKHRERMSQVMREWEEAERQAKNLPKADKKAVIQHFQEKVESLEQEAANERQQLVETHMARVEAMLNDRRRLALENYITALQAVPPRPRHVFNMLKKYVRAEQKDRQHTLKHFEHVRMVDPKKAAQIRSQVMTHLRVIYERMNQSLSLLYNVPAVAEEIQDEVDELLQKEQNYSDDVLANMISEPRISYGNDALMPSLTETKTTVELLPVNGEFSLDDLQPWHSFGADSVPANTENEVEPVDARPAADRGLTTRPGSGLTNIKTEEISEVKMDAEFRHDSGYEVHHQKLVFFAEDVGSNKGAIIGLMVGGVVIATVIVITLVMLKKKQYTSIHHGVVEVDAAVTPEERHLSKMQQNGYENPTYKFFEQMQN

As for `COC(=O)c1c2c3ccccc3nc(-c3ccc[nH]3)c2n2ccccc12`, the Activity entry in the data set with HT-22 is listed as “Toxic”.
Turning to `c1ccc2c(-c3nc4ccccc4c4cc5ccccn5c34)cccc2c1`, the Activity result with HT-22 was “Toxic”.
As to `Cc1cccn2c1cc1c3ccccc3nc(-c3cccc4ccccc34)c12`, in the data set with HT-22, the Activity entry is “Toxic”.
As to `c1ccc(-c2nc3ccccc3c3cc4ccccn4c23)nc1`, in the data set on HT-22, the Activity entry is listed as “Toxic”.
Still for that read-out and setting: then `Cc1cccn2c1cc1c3ccccc3nc(-c3cc4ccccc4o3)c12`, with “Toxic”; and `c1ccc(-c2nc3ccccc3c3cc4ccccn4c23)cc1`, with “Toxic”; and `COc1cccc(-c2nc3ccccc3c3cc4c(C)cccn4c23)c1`, with “Toxic”.
As for `Clc1ccc(-c2nc3ccccc3c3cc4ccccn4c23)s1`, the Activity result in the data set on HT-22 was “Toxic”.
On to `Brc1ccc2cc3c4ccccc4nc(-c4ccco4)c3n2c1`, for which the Activity entry in the data set on HT-22 is given as “Toxic”. The inhibition in data set [1] is more than 30%.
On to `COc1cccc(-c2nc3ccccc3c3cc4ccccn4c23)c1`, for which the Activity entry with HT-22 was “Toxic”.
In the case of `Cc1cccn2c1cc1c3ccccc3nc(-c3ccco3)c12`, the Activity entry with HT-22 was “Toxic”.
The same measure, in the same setting: then `c1csc(-c2nc3ccccc3c3cc4ccccn4c23)c1`, with “Toxic”.
For the compound `Cc1ccc(-c2nc3ccccc3c3cc4c(C)cccn4c23)cc1`, in the data set with HT-22, the Activity entry is recorded as “Toxic”.
Still for that read-out and setting: then `COc1ccc(-c2nc3ccccc3c3c(I)c4ccccn4c23)cc1`, with “Toxic”; and `Clc1ccc(-c2nc3ccccc3c3cc4ccccn4c23)cc1`, with “Toxic”; and `COc1ccc(-c2nc3ccccc3c3cc4ccccn4c23)cc1`, with “Toxic”.
In the case of `Brc1ccc(-c2nc3ccccc3c3cc4ccccn4c23)cc1`, the Activity result in the data set with HT-22 is recorded as “Toxic”.
As to `CN(C)c1ccc(-c2nc3ccccc3c3cc4ccccn4c23)cc1`, in the data set on HT-22, the Activity result is recorded as “Toxic”. The inhibition in data set [2] was 20%; in data set [3] it was 10%; in data set [4] it was more than 60%; in data set [1] it was more than 30%.
As to `COc1ccc(-c2nc3ccccc3c3cc4c(C)cccn4c23)cc1OC`, in the data set with HT-22, the Activity entry is “Toxic”. The inhibition is 20% in data set [2], 40% in data set [4] and more than 30% in data set [1].
For `COc1ccc(-c2nc3ccccc3c3c(-c4ccc(F)cc4)c4ccccn4c23)cc1`, in the data set on HT-22, the Activity entry is “Toxic”.
With `COc1cc(OC)cc(-c2nc3ccccc3c3cc4ccccn4c23)c1`, the Activity result in the data set with HT-22 is on record as “Toxic”.
Consider `Brc1ccc(C2Nc3ccccc3-c3cc4ccccn4c32)cc1` (stereo unspecified), for which the Activity entry in the data set on HT-22 was “Toxic”.
Still for that read-out and setting: next, `COc1cc(OC)cc(-c2nc3ccccc3c3cc4c(C)cccn4c23)c1`: “Toxic”; `COc1ccc(-c2nc3ccccc3c3cc4ccc(-c5cc(OC)cc(OC)c5)cn4c23)cc1`: “Toxic”.
On to `Cc1cccn2c1cc1c3ccccc3nc(-c3cc4ccccc4[nH]3)c12`, for which the Activity entry in the data set with HT-22 is on record as “Toxic”. Further, the inhibition in data set [4] is 40%; in data set [1], more than 30%.
`c1ccc2cc(-c3nc4ccccc4c4cc5ccccn5c34)ccc2c1`: the Activity entry in the data set with HT-22 is recorded as “Toxic”.
On to `COc1ccc(-c2nc3ccccc3c3cc4ccccn4c23)cc1OC`, for which the Activity result with HT-22 is on record as “Toxic”.
As to `COc1cc(OC)cc(-c2ccc3cc4c5ccccc5nc(-c5cccc6ccccc56)c4n3c2)c1`, the Activity result with HT-22 is on record as “Toxic”. Also, the inhibition in data set [1] is more than 30%.
`CCOC(=O)c1c2c3ccccc3nc(-c3ccc(OC)c(OC)c3)c2n2ccccc12`: in the data set on HT-22, the Activity result was “Toxic”.
Same read-out and setting: next, `Cc1ccc2cc3c4ccccc4nc(-c4cccc5ccccc45)c3n2c1`: “Toxic”.
As to `COc1ccc(-c2nc3ccccc3c3cc4ccc(Br)cn4c23)cc1OC`, the Activity result in the data set with HT-22 is on record as “Toxic”. The inhibition in data set [2] is 20%; in data set [4], 40%; in data set [1] it was more than 30%.
Regarding `Cc1cccn2c1cc1c3ccccc3nc(-c3cccc(F)c3)c12`, in the data set on HT-22, the Activity entry is “Toxic”.

As usually defined, the inhibition is the drop in the measured response relative to a control, in per cent.
